# Reference: ChEMBL document CHEMBL4014326, “Discovery of an Orally Bioavailable Benzimidazole Diacylglycerol Acyltransferase 1 (DGAT1) Inhibitor That Suppresses Body Weight Gain in Diet-Induced Obese Dogs and Postprandial Triglycerides in Humans” (J Med Chem, 2017)
# pIC50: −log10 of the molar value.
# Columns and labels:
# [1] = Drug metabolism in human hepatocytes assessed as [3H]-(2S,3S,4S,5R,6S)-3,4,5-trihydroxy-6-(3-(4-(6-(5-(4-methoxyphenyl)-1,3,4-oxadiazol-2-yl)-1H-benzo[d]imidazol-2-yl)-3,5-dimethylphenyl)-2,2-dimethylpropanoyloxy)tetrahydro-2H-pyran-2-carboxylic acid formation at 12.5 uM after 18 hrs; assay type: ADME, cell-based, Hepatocyte
# Procedure, shortened: (§1)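 [3H]-labelled compound (12.5 µM) was incubated for 18 h with rat, dog, monkey or human hepatocytes, and metabolites were profiled.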
# [2] = Half life in Sprague-Dawley rat at 1 mg/kg, iv by LC/MS/MS analysis; assay type: ADME, organism-based; details: in vivo
# Procedure, shortened: (§2)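 Male Sprague-Dawley rats, 200-300 g, dosed iv (n = 2) or po (n = 3) as solutions in NMP/PG or PEG400/ETPGS vehicles. Blood was taken from a jugular vein catheter at 0.083 (iv only), 0.25, 0.5, 1, 2, 4, 6 and 8 h into EDTA tubes, and plasma was analysed by LC-MS/MS. Values are means ± SD.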
# [3] = Drug metabolism in rat hepatocytes assessed as [3H]-(2S,3S,4S,5R,6S)-3,4,5-trihydroxy-6-(3-(4-(6-(5-(4-methoxyphenyl)-1,3,4-oxadiazol-2-yl)-1H-benzo[d]imidazol-2-yl)-3,5-dimethylphenyl)-2,2-dimethylpropanoyloxy)tetrahydro-2H-pyran-2-carboxylic acid formation at 12.5 uM after 18 hrs; assay type: ADME, cell-based, Hepatocyte; procedure, shortened: as §1
# [4] = Oral bioavailability in Sprague-Dawley rat at 3 mg/kg by LC/MS/MS analysis; assay type: ADME, organism-based; details: in vivo; procedure, shortened: as §2
# [5] = Drug metabolism in monkey hepatocytes assessed as [3H]-(2S,3S,4S,5R,6S)-3,4,5-trihydroxy-6-(3-(4-(6-(5-(4-methoxyphenyl)-1,3,4-oxadiazol-2-yl)-1H-benzo[d]imidazol-2-yl)-3,5-dimethylphenyl)-2,2-dimethylpropanoyloxy)tetrahydro-2H-pyran-2-carboxylic acid formation at 12.5 uM after 18 hrs; assay type: ADME, cell-based, Macaca mulatta, Hepatocyte; details: rhesus monkey; procedure, shortened: as §1
# [6] = Drug metabolism in dog hepatocytes assessed as [3H]-3-(3,5-dimethyl-4-(6-(5-phenyl-1,3,4-oxadiazol-2-yl)-1H-benzo[d]imidazol-2-yl)phenyl)-2,2-dimethylpropanoic acid formation at 12.5 uM after 18 hrs; assay type: ADME, cell-based, Canis lupus familiaris, Hepatocyte; procedure, shortened: as §1
# [7] = Permeability across apical to basolateral side in human Caco2 cells; assay type: ADME, cell-based; details: Caco-2, read-out: permeability
# Procedure, shortened: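 Caco-2 monolayer permeability was measured in the A-B and B-A directions, and the efflux ratio was taken as B-A/A-B.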
# [8] = molecular target: T1, Diacylglycerol O-acyltransferase 2 (Homo sapiens, UniProt Q96PD7); experiment: Inhibition of DGAT2 (unknown origin)
# T1 sequence (Q96PD7 whole entry): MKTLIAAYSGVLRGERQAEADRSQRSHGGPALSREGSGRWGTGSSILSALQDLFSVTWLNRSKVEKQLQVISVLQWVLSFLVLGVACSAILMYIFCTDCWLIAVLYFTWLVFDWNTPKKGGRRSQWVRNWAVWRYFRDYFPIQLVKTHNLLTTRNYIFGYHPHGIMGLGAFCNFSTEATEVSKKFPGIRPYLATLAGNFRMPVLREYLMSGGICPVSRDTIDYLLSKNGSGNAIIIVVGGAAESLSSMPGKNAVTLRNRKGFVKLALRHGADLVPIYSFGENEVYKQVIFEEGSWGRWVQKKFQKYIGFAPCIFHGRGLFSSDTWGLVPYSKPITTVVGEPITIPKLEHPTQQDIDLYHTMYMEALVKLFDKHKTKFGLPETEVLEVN
structure (smiles),measurement,setting,value
COc1ccc(-c2nnc(-c3ccc4nc(-c5c(C)cc(CC(C)(C)C(=O)O)cc5C)[nH]c4c3)o2)cc1,Drug metabolism,[1],Metabolite_Detected
same,half-life,[2],114 min
same,Drug metabolism,[3],Metabolite_Detected
same,bioavailability,[4],90%
same,Drug metabolism,[5],Metabolite_Detected
same,Drug metabolism,[6],Metabolite_Detected
same,Papp A→B,[7],4.2 ×10⁻⁶ cm/s
same,pIC50,[8],< 5.00
